Results taken from publication PMC5801548 (Bioconjugate chemistry, 2017).

Tests used:
P. aeruginosa ATCC 27853 = assay: Disk diffusion assay; assay type: cell-based; conditions: Pa ATCC 27853, 20 μg on blank disc (Ø = 0.6 cm), 24 h
Summary of the method: (§1)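 The test compound (20 µg) was loaded onto a blank 0.6 cm disc and placed on an agar plate inoculated with the bacterium. The plate was incubated for 24 h, and the diameter of the bacteria-free zone around the disc was measured in cm. Saline was included as a control.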

A. baumannii ATCC 19606 [1] = assay: Disk diffusion assay; assay type: cell-based; conditions: Ab ATCC 19606, 20 μg on blank disc (Ø = 0.6 cm), 24 h
Summary of the method: as §1

Ab ATCC 19606 = conditions: broth microdilution, mass basis; data with * ref [21]; cited from earlier work
A. baumannii ATCC 19606 [2] = assay: Time-kill study; assay type: cell-based; conditions: 4 × MIC (mass based; higher value where MIC is a range)

Substance	Diameter of Zone of Inhibition (ZOI) (P. aeruginosa ATCC 27853)	Diameter of Zone of Inhibition (ZOI) (A. baumannii ATCC 19606 [1])	Minimum inhibitory concentration against Ab ATCC 19606 (MIC) (Ab ATCC 19606)	Time to inhibit the growth of bacteria to levels approaching the detection limit (A. baumannii ATCC 19606 [2])
colistin	1.8 cm	1.8 cm	1* mg/L	–
colistin methanesulfonate [CMS]	1.7 cm	1.8 cm	16* mg/L	around 6 h
